Experimental data as given in ChEMBL document CHEMBL1142988 (J Med Chem, 2007).
Activity calls are given as the source filed them. No cut-off for these calls is given here.

What was measured:
[1] = target: Glutamate receptor ionotropic, kainate 1 (Rattus norvegicus, UniProt P22756); experiment: Activity at native GLUK5 kainate receptor assessed as antagonism of kainite-induced depolarization of neonatal non-anaesthetised rat dorsal root fibres
Glutamate receptor 2 = Glutamate receptor 2 (Homo sapiens, UniProt P42262); experiment: Antagonist activity at human recombinant GLUA2-AMPA receptor expressed in HEK293 cells assessed as inhibition of glutamate-stimulated calcium influx by FLIPR assay; assay type: functional, cell-based
Sequence of Glutamate receptor 2 (P42262 whole entry): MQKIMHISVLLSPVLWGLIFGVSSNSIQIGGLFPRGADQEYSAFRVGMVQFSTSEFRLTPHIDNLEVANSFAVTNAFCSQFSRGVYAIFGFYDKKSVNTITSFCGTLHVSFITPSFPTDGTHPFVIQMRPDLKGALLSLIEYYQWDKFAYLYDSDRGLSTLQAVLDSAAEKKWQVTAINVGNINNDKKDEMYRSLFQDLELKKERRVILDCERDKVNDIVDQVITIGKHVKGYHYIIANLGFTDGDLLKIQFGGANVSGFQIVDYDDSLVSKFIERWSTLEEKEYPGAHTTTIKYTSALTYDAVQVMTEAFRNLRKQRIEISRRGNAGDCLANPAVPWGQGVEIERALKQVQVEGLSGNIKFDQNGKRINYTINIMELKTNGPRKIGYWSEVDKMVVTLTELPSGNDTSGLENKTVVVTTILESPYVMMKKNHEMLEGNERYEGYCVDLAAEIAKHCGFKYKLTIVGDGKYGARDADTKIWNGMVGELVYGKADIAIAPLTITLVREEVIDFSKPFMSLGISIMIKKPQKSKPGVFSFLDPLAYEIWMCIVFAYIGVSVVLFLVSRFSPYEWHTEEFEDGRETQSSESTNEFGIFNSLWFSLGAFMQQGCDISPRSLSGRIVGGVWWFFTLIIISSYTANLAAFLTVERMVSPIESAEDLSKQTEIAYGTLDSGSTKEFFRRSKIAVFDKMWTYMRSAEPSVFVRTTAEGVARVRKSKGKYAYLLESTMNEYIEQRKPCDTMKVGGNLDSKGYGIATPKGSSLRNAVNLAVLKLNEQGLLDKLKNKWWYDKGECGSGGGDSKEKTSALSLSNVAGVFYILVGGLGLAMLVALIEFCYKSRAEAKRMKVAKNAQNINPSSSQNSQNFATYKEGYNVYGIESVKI

[2] = Antagonist activity at human recombinant GLUK6/GLUK2 expressed in HEK293 cells assessed as inhibition of glutamate-stimulated calcium influx by FLIPR assay; assay type: functional, cell-based
[3] = Antagonist activity at native AMPA receptor assessed as fDR-VRP reduction of neonatal rat spinal cord motorneurones; assay type: functional
Summary of the method: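 Neonatal (1-5-day-old, non-anaesthetized) rat hemisected spinal cord. Concentration-response curves for antagonist (5 min applications) on the fast component of the dorsal root-evoked ventral root potential, with 2 mM MgSO4 and 50 µM (R)-AP5 (30 min preincubation) to block NMDA receptors; mean ± SEM, n = 3.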

[4] = target: Glutamate receptor ionotropic, kainate 2 (Homo sapiens, UniProt Q13002); experiment: Antagonist activity at human recombinant GLUK6 expressed in HEK293 cells assessed as inhibition of glutamate-stimulated calcium influx by FLIPR assay; assay type: functional, cell-based
Sequence of Glutamate receptor ionotropic, kainate 2 (Q13002 whole entry): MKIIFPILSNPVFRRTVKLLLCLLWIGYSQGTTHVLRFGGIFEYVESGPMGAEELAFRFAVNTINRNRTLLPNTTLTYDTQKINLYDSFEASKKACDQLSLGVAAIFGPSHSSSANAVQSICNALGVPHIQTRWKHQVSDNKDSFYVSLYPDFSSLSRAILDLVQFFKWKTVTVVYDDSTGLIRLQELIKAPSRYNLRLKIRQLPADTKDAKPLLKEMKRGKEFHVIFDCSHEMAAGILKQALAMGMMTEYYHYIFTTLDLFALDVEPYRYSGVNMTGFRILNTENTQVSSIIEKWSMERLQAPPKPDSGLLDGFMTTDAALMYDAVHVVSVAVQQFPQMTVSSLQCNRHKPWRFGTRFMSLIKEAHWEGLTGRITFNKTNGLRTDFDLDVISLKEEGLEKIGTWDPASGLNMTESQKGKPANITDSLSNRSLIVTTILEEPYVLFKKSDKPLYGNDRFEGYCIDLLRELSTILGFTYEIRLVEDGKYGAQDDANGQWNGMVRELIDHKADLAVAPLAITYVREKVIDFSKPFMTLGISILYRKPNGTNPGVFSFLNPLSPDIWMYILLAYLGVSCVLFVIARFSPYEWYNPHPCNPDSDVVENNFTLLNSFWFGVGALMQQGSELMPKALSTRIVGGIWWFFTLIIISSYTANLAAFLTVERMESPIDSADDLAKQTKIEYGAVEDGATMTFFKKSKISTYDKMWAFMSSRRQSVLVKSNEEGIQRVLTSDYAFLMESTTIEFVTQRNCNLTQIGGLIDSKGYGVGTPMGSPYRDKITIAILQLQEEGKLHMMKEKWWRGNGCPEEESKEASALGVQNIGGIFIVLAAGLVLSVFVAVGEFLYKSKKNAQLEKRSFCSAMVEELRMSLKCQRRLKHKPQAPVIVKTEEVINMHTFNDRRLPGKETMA

[5] = Antagonist activity at human recombinant GLUK5/GLUK6 expressed in HEK293 cells assessed as inhibition of glutamate-stimulated calcium influx by FLIPR assay; assay type: functional, cell-based
[6] = Activity at native AMPA receptor assessed as antagonism of (S)-5-fluoriwillardiine-induced depolarization of neonatal rat spinal cord motorneurones; assay type: functional
[7] = target: Glutamate receptor ionotropic, kainate 1 (Homo sapiens) (UniProt P39086); experiment: Antagonist activity at human recombinant GLUK5/GLUK2 expressed in HEK293 cells assessed as inhibition of glutamate-stimulated calcium influx by FLIPR assay; assay type: functional, cell-based
Sequence of Glutamate receptor ionotropic, kainate 1 (Homo sapiens) (P39086 whole entry): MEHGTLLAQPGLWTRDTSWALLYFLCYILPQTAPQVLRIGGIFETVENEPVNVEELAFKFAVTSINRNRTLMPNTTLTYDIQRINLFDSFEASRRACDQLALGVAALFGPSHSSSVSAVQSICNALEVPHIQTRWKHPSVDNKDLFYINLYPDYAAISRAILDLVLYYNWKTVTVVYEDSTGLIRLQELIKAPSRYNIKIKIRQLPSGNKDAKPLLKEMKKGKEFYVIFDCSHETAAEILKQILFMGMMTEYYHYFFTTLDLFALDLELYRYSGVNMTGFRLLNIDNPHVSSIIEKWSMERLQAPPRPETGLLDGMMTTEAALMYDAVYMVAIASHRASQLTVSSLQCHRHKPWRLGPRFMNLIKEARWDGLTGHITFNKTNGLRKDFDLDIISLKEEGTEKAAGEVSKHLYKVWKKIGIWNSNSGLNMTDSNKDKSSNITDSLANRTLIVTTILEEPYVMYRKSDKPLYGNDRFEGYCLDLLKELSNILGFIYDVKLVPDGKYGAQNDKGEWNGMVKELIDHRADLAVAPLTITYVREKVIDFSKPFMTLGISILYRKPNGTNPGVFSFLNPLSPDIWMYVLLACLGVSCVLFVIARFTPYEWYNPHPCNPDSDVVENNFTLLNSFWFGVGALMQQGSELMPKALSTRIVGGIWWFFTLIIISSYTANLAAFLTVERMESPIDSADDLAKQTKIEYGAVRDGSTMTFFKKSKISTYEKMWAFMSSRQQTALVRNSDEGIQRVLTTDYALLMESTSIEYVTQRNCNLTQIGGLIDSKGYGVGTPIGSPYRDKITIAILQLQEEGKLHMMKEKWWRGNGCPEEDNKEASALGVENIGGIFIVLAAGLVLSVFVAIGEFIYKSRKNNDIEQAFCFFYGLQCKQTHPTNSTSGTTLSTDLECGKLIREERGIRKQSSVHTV

[8] = target: Glutamate receptor ionotropic, kainate 1 (Homo sapiens) (UniProt P39086); experiment: Antagonist activity at human recombinant GLUK5 receptor expressed in HEK293 cells assessed as inhibition of glutamate-stimulated calcium influx by FLIPR assay; assay type: functional, cell-based
Summary of the method: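 Human GLUK5(Q) cells (Bmax of [3H]kainate binding 1.7 pmol/mg) loaded with calcium dye and read on FLIPR. Kb derived from IC50 by Cheng-Prusoff. Mean ± SEM, n = 3.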

[9] = target: Metabotropic glutamate receptor 5 (Rattus norvegicus) (UniProt P31424); experiment: Antagonist activity at mGlu5 receptor assessed as inhibition of DHPG-induced depolarization of neonatal rat spinal cord motoneurons at 10 uM; assay type: functional
[10] = Antagonist activity at human recombinant GLUK6/GLUK2 expressed in HEK293 cells assessed as inhibition of glutamate-stimulated calcium influx at 100 uM by FLIPR assay; assay type: functional
[11] = target: Metabotropic glutamate receptor 1 (Rattus norvegicus) (UniProt P23385); experiment: Antagonist activity at mGlu1 receptor assessed as inhibition of DHPG-induced depolarization of neonatal rat motoneurons at 10 uM; assay type: functional
Sequence of Metabotropic glutamate receptor 1 (Rattus norvegicus) (P23385 19-1199 limits assumed): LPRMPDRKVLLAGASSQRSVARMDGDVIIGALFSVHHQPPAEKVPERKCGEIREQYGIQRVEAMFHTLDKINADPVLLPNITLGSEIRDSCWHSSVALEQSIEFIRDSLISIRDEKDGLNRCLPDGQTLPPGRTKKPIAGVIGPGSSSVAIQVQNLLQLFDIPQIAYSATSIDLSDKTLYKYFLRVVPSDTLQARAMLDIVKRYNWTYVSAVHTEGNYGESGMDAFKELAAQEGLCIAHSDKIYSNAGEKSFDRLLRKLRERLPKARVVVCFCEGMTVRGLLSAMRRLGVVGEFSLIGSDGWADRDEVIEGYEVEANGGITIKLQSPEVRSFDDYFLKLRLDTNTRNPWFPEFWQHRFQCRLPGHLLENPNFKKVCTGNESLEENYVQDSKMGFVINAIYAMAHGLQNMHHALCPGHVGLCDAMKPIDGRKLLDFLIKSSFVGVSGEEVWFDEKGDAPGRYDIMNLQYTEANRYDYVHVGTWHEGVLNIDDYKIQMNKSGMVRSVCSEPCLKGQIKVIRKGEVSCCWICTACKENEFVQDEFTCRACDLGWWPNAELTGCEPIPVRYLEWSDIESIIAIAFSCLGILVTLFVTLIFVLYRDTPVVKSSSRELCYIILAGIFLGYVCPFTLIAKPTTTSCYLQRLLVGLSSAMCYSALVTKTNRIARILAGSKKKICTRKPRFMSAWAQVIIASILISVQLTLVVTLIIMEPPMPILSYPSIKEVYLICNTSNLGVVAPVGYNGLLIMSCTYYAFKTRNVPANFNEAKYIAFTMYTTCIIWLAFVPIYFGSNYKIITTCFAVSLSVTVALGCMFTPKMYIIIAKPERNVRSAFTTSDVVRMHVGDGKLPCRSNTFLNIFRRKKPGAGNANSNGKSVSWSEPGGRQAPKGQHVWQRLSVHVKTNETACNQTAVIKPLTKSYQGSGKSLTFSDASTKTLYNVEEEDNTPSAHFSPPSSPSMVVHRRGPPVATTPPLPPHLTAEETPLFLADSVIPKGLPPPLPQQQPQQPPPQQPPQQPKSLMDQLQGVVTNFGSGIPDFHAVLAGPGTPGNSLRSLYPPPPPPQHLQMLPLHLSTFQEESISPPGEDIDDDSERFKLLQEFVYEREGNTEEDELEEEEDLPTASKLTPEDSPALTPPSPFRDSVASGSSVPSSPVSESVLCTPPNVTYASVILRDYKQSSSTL

[12] = target: T1, Glutamate NMDA receptor (Rattus norvegicus) (UniProt P35439+Q00959+Q00960+Q00961+Q62645+Q8VHN2+Q9R1M7); experiment: Antagonist activity at NMDA receptor assessed as inhibition of NMDA-induced depolarization of neonatal rat spinal cord motoneurons at 10 uM; assay type: functional
[13] = target: Metabotropic glutamate receptor 5 (Rattus norvegicus) (UniProt P31424); experiment: Antagonist activity at mGlu5 receptor assessed as inhibition of DHPG-induced depolarization of neonatal rat spinal cord motoneurons at 1 uM; assay type: functional
[14] = target: Metabotropic glutamate receptor 1 (Rattus norvegicus) (UniProt P23385); experiment: Antagonist activity at mGlu1 receptor assessed as inhibition of DHPG-induced depolarization of neonatal rat spinal cord motoneurons at 1 uM; assay type: functional
[15] = target: T1, Glutamate NMDA receptor (Rattus norvegicus); experiment: Antagonist activity at NMDA receptor assessed as inhibition of NMDA-induced depolarization of neonatal rat spinal cord motoneurons at 1 uM; assay type: functional

Sequence of Glutamate receptor ionotropic, kainate 1 (P22756 whole entry): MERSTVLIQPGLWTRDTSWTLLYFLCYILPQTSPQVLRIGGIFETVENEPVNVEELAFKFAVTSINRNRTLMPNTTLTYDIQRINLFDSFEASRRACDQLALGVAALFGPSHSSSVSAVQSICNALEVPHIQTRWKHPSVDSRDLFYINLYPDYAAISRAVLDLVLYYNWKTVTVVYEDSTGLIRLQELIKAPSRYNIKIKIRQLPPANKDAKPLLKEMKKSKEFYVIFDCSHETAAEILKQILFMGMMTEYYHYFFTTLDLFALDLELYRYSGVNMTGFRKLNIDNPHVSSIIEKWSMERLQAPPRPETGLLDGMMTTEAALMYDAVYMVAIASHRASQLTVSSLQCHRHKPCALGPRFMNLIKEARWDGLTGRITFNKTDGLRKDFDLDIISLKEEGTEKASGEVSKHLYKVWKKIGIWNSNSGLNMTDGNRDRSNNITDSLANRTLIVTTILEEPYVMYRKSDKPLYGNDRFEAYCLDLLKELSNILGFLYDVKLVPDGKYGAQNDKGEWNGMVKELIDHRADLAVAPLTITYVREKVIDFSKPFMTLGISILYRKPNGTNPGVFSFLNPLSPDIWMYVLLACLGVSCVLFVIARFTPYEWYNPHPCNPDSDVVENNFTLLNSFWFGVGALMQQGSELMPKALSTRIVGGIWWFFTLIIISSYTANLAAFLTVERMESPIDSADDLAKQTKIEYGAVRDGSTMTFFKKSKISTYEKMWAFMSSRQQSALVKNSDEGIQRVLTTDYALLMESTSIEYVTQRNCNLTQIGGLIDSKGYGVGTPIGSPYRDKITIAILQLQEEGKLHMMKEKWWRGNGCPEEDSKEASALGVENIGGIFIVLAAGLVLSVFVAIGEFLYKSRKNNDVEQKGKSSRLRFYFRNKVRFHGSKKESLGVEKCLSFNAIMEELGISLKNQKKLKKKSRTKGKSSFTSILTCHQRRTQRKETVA

SMILES	Kd [1] [µM]	IC50 [2] [µM]	IC50 [3] [µM]	other results
N#Cc1cc2c(cc1[N+](=O)[O-])=NC(=O)C(=O)N=2	1.38			
N[C@@H](Cn1ccc(=O)n(Cc2ccsc2C(=O)O)c1=O)C(=O)O	0.105	> 100	31.2	IC50 (Glutamate receptor 2): > 100 µM; IC50 [4]: > 100 µM; Kb [5]: 0.12 µM; Kd [6]: 71.4 µM; Kb [7]: 0.18 µM; Kb [8]: 0.12 µM
N[C@@H](Cn1cc(C(F)(F)F)c(=O)n(Cc2ccsc2C(=O)O)c1=O)C(=O)O	0.055		55.3	
Cc1cn(C[C@H](N)C(=O)O)c(=O)n(Cc2ccsc2C(=O)O)c1=O	0.018	> 100	16.2	IC50 (Glutamate receptor 2): > 100 µM; IC50 [4]: > 100 µM; Activity [9]: inactive; Kd [6]: 83.4 µM; inhibition at 100 µM [10]: 27%; Kb [7]: 0.008 µM; Activity [11]: inactive; Activity [12]: inactive; Kb [8]: 0.01 µM
N[C@@H](Cn1ccc(=O)n(Cc2ccoc2C(=O)O)c1=O)C(=O)O	1.88		11.7	
N[C@@H](Cn1cc(I)c(=O)n(Cc2ccccc2C(=O)O)c1=O)C(=O)O			74.1	
N[C@@H](Cn1cc(Br)c(=O)n(Cc2ccsc2C(=O)O)c1=O)C(=O)O	0.025		42.9	
Cc1cn(C[C@H](N)C(=O)O)c(=O)n(Cc2ccccc2C(=O)O)c1=O	0.023		51.2	
N[C@@H](Cn1ccc(=O)n(Cc2ccccc2C(=O)O)c1=O)C(=O)O		> 300	106	IC50 (Glutamate receptor 2): > 300 µM; IC50 [4]: > 300 µM; Kb [5]: 0.8 µM; Kb [7]: 1 µM; Kb [8]: 0.6 µM
N[C@@H](Cn1cc(Br)c(=O)n(Cc2ccccc2C(=O)O)c1=O)C(=O)O	0.102		63.9	
Cc1cn(C[C@H](N)C(=O)O)c(=O)n(Cc2cc(-c3ccccc3)sc2C(=O)O)c1=O	0.012	> 100	16.6	IC50 (Glutamate receptor 2): > 100 µM; Activity [13]: inactive; Activity [14]: inactive; IC50 [4]: > 100 µM; Kd [6]: 108 µM; Activity [15]: inactive; Kb [7]: 0.005 µM; Kb [8]: 0.007 µM
N[C@@H](Cn1cc(F)c(=O)n(Cc2ccccc2C(=O)O)c1=O)C(=O)O	0.358		18.5	
NS(=O)(=O)c1cccc2c1c([N+](=O)[O-])cc1nc(O)c(O)nc12 [NBQX]		135		IC50 [5]: 28 µM
Cc1cn(C[C@H](N)C(=O)O)c(=O)n(Cc2c(C(=O)O)sc(Br)c2Br)c1=O	0.01		2.8	
Cc1cn(C[C@H](N)C(=O)O)c(=O)n(Cc2ccoc2C(=O)O)c1=O	0.08		25.1	
